Data set [1] addresses T1, Prostate-specific antigen (Homo sapiens, UniProt P07288).
T1 sequence (P07288 whole entry): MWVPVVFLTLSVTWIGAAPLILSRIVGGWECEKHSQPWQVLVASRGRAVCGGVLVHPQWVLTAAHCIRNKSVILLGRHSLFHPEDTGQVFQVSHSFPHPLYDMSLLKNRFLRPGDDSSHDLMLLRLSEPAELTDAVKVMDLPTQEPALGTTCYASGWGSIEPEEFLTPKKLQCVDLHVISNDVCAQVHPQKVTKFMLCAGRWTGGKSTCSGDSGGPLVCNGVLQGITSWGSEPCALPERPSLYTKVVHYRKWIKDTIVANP
Kind of data set: Prodrug activation assessed as PSA-mediated (unknown origin) [4-[[(2S)-2-[[(2R)-2-amino-3-hydroxy-propanoyl]amino]-4-methyl-pentanoyl]amino]phenyl]methyl N,N-diethylcarbamodithioate metabolite formation in presence of CuSO4 by LC-MS analysis. Format: ADME. The method, boiled down:
(§1)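 Prodrug was incubated with 20 μg/mL PSA enzyme and sampled from 5 min to 48 h. Samples were analysed by HPLC at 254 nm, and products were assigned by mass spectrometry (m/z).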

The target of data set [2] is T1, Prostate-specific antigen. In words: Prodrug activation assessed as PSA-mediated (unknown origin) Cu(diethyldithiocarbamate)2 complex formation in presence of CuSO4 by LC-MS analysis. Format: ADME. The method, boiled down:
as §1

Data set [3] deals with T1, Prostate-specific antigen. Kind of data set: Prodrug activation assessed as PSA-mediated (unknown origin) Leu-PAB-DT metabolite formation measured up to 48 hrs by HPLC analysis. Type of data set: ADME. In short, it runs like this: (§2)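 Prodrug incubated with 20 μg/mL PSA enzyme; samples taken at 5 min, 1 h, 2 h, 4 h, 8 h, 24 h and 48 h. Monitored by HPLC at 254 nm as percent prodrug remaining. Cleavage product identity confirmed by mass spectrometry.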

Data set [4] concerns the target T1, Prostate-specific antigen. In words: Prodrug activation assessed as PSA-mediated (unknown origin) diethyldithiocarbamate formation in presence of leucine aminopeptidase by LC-MS analysis. Format: ADME.
Data set [5] has as its target T1, Prostate-specific antigen. In words: Prodrug activation in human LNCAP cell lysates assessed as PSA-mediated peptide cleavage measured up to 4 hrs by HPLC analysis. Format: subcellular, Lysate. The method, boiled down:
(§3)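 Prodrug incubated with LNCaP or PC3 cell lysate. Cleavage followed over time by HPLC, with caffeine as reference, for up to 48 h.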

Data set [6] can be described thus: Prodrug activation in human PC3 cell lysate assessed as peptide cleavage measured up to 48 hrs by HPLC analysis. Type of data set: subcellular. The following applies: pc-3, 48 h. In short, it runs like this:
as §3

Data set [7] has as its target T2, Prostate-specific antigen (PSA) (Homo sapiens, UniProt P07288).
T2 sequence (P07288 whole entry): T1 sequence (P07288 whole entry)
Kind of data set: Stability assessed as PSA-mediated (unknown origin) compound cleavage by measuring parent compound remaining after 48 hrs by HPLC analysis. Format: ADME. The following applies: prostate-specific antigen (PSA) enzyme, read-out: Stability. The method, boiled down:
as §2

Data set [8] has as its target T1, Prostate-specific antigen. Kind of data set: Prodrug activation assessed as PSA-mediated (unknown origin) Cu(diethyldithiocarbamate)2 complex formation in presence of leucine aminopeptidase and CuSO4 after 14.5 mins by LC-MS analysis. Type of data set: ADME.
Data set [9] can be described thus: Cytotoxicity against human prostate epithelial cells assessed as reduction in cell viability after 24 hrs by resazurin dye based assay. In general terms: Alamar Blue is a resazurin reagent that responds to reducing activity.
The subject of another data set is Prostatic carcinoma cell. Kind of data set: Antiproliferative activity against human prostate cancer cells assessed as reduction in cell viability after 24 hrs by resazurin dye based assay. Type of data set: functional. In short, it runs like this: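 LNCaP (PSA-expressing) and PC3 (PSA-non-expressing) cells were co-treated with prodrug plus 1 μM CuSO4. Proliferation was read by resazurin assay at 24 h, and IC50 was derived.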

Data set [10] can be described thus: Prodrug activation in human PC3 cell lysate assessed as peptide cleavage measured up to 4 hrs by HPLC analysis. The following applies: pc-3, 4 h. Type of data set: subcellular. In short, it runs like this:
as §3

Data set [11] concerns the target T1, Prostate-specific antigen. In words: Prodrug activation assessed as PSA-mediated (unknown origin) compound cleavage measured up to 8 hrs by HPLC analysis. The method, boiled down: as §2
For data set [12], the target named is T1, Prostate-specific antigen. Kind of data set: Prodrug activation assessed as PSA-mediated (unknown origin) 4-((R)-2-((R)-2-amino-3-hydroxypropanamido)-4-methylpentanamido)benzyl diethyl-carbamodithioate metabolite formation by HPLC analysis. Format: ADME. The method, boiled down: as §2

This is an account of results in ChEMBL document CHEMBL4627365, “Dithiocarbamate prodrugs activated by prostate specific antigen to target prostate cancer” (Bioorg Med Chem Lett, 2020).

The structures appear in SMILES notation. Residues, ends and D or L forms follow the SMILES beside them. *: point of attachment. X1 = CCN(CC)C(=S)SCc1ccc(N*)cc1

For `CCN(CC)C(=S)SCc1ccc(NC(=O)[C@H](CC(C)C)NC(=O)[C@H](CO)NC(=O)[C@H](Cc2ccc(O)cc2)NC(=O)[C@H](Cc2ccc(O)cc2)NC(=O)[C@H](CO)NC(=O)[C@H](CO)NC(=O)[C@H](CCCNC(=N)N)NC(=O)[C@H](N)CO)cc1`, the Drug metabolism result was “Metabolite_Detected” in [1] and “Metabolite_Notdetected” in data set [2].

Take `CCN(CC)C(=S)SCc1ccc(NC(=O)[C@H](CC(C)C)NC(=O)[C@H](CO)NC(=O)[C@H](Cc2ccc(O)cc2)NC(=O)[C@H](Cc2ccc(O)cc2)NC(=O)[C@H](CO)NC(=O)[C@H](CO)NC(=O)[C@@H](N)CCCNC(=N)N)cc1` (H-RSSYYSL-X1): the Drug metabolism entry in data set [3] is given as “Metabolite_Detected”; in data set [4] it was “Metabolite_Notdetected”; in data set [5], 100%; in data set [6], “Metabolite_Notdetected”; in data set [8], “Metabolite_Detected”. Further, the remaining at 48 h in [7] amounted to 30%.

Consider `CCN(CC)C(=S)SCc1ccc(NC(=O)CC[C@H](N)C(=O)O)cc1`, for which the IC50 was 15 µM in data set [9] and 0.8 µM with Prostatic carcinoma cell.

For `CCN(CC)C(=S)SCc1ccc(NC(=O)[C@H](CC(C)C)NC(=O)[C@H](CCC(N)=O)NC(=O)[C@H](CC(C)C)NC(=O)[C@H](CCCCN)NC(=O)[C@H](CO)NC(=O)[C@H](CO)NC(=O)[C@H](Cc2c[nH]cn2)NC(C)=O)cc1` (Ac-HSSKLQL-X1), the Drug metabolism in data set [10] is on record as greater than 50%; in data set [4], “Metabolite_Notdetected”; in data set [11] it was 100%; in data set [5] it was 100%; in data set [12], “Metabolite_Detected”; in [8], “Metabolite_Detected”.

What is called IC50 is the concentration that inhibits the measured activity by half.
